Source: PubChem (The Scripps Research Institute Molecular Screening Center)
PRMT1 inh: PRMT1 methyltransferase inhibitors, primary screen, biochemical, fluorescence polarization | Protein arginine N-methyltransferase 1 (Homo sapiens), Q99873 | recombinant PRMT1, activity-based probe fluorescence polarization | inhibition, % at 2.79 µM | 370,000 tested, 1.3% active | AID 652257, 2013;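 active = inhibition above about 21% made by adding two undisclosed values, limit read from the data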
rCAG binder: binders of r(CAG) RNA repeats, primary screen, biochemical, fluorescence; r(CAG) RNA repeat, TO-PRO-1 dye displacement fluorescence; inhibition, % at 3 µM; 370,000 tested, 1.3% active;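 active = inhibition above the plate cutoff, the mean of all test compounds on that plate plus 3 SD, cut at about 35% in these data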;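 also: 0% = DMSO alone and 100% = 100 µM mitoxantrone as full dye displacement; higher means more dye released from RNA so lower well fluorescence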
LEDGF integ inh: blockers of LEDGF/p75-dependent integrase strand transfer – biochemical, TR-FRET, high throughput, primary screen; inhibition, % at 3.7 µM; HIV-1 integrase (with human LEDGF/p75); TR-FRET IN-LEDGF/p75 DNA integration, Eu/Cy5; 370,000 tested, 0.64% active;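 active = inhibition above the screen-wide mean plus 3 SD, cut at about 13% in these data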;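 also: signal is the Cy5 over europium emission ratio at 671 and 618 nm; 0% = plate median of compound wells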
DAGLB inh: DAGLB lipase inhibitors, primary screen, biochemical, fluorescence, HTS; 340,000 tested, 0.059% active; HEK293T DAGLB membrane lysate, EnzChek fluorogenic substrate; AID 504411, 2011; Diacylglycerol lipase-beta (Homo sapiens), Q8NCG7; inhibition, % at 5.17 µM; in the data active = inhibition above about 34%;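 also: 0% = enzyme with vehicle and 100% = wells lacking enzyme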
ABHD4 inh: ABHD4 inhibitors, primary screen, biochemical, fluorescence polarization, mouse. AID 720543, 2013. purified mABHD4, FP-Rh probe fluorescence polarization. (Lyso)-N-acylphosphatidylethanolamine lipase (Mus musculus), Q8VD66. 370,000 tested, 0.54% active. inhibition, % at 8.92 µM;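 active = inhibition exceeding the mean over every tested compound plus 3 SD, cut at about 30% in these data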;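 also: 0% = plate median of compound wells and 100% = S159A mutant with DMSO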
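system = mouse ABHD4 enzyme, wild type | medium = HEPES pH 7.0, NaCl, Pluronic buffer | also added = FP-Rh probe | incubation = Enzyme–compound pre-incubation 45 min, then probe 60 min, both 25 °C | technique = fluorescence polarization, excitation 525 nm, emission 598 nm, BODIPY TMR filters | controls = S159A mutant high control, sample median low control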
HTRA1 inh: HTRA1 serine protease inhibitors, primary screen, biochemical, fluorescence polarization, HTS; Q92743; recombinant HTRA1, FP-rhodamine activity-based probe; inhibition, % at 5.96 µM; 340,000 tested, 0.5% active; AID 504803, 2011; in the data active = inhibition above about 36%;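 also: 0% = enzyme with DMSO and 100% = wells lacking enzyme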
Target sequence (Q92743 whole entry, looked up): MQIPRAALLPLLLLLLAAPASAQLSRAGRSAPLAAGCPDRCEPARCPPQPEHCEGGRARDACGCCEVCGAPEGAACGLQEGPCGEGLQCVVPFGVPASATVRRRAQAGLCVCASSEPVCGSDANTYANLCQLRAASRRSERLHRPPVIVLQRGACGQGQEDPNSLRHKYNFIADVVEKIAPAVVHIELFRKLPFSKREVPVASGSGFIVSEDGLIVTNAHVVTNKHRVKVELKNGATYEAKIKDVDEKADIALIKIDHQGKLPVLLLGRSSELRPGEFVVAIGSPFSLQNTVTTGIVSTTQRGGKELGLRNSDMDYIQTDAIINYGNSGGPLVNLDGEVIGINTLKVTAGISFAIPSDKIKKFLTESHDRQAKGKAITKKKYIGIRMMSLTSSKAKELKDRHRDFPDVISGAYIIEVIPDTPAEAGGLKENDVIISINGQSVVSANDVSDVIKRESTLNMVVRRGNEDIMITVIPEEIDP
PRMT1 confirm: PRMT1 methyltransferase inhibitors, confirmation, biochemical, fluorescence polarization, triplicate. shares compounds with PRMT1 inh. recombinant His-PRMT1, activity-based probe fluorescence polarization. inhibition, % at 2.79 µM. 3,300 tested, 42% active. AID 687036, 2013;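 active = mean inhibition across replicates above the hit cutoff derived for the earlier primary screen, cut at about 22% in these data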
Active calls of the source: *; / = no result given. Shown are actives, neighbours in structure and some others; about 3.2% of the full set was active somewhere.

SMILES | PRMT1 inh | rCAG binder | LEDGF integ inh | DAGLB inh | ABHD4 inh | HTRA1 inh | PRMT1 confirm
CCOc1cc(/C=C2/C(=N)N3N=C(C)SC3=NC2=O)ccc1OS(=O)(=O)c1ccc(C)cc1 | 2.2 | 12.1 | 0.8 | 5.7 | -4.2 | -21.8 | /
O=C1/C(=C/c2ccccc2O)SC(=S)N1Cc1cccnc1 | 54.7* | 6.8 | 1.3 | -0.7 | -6.6 | -9.0 | 34.7*
O=C(/C=C/c1ccc([N+](=O)[O-])cc1)N(c1ccccn1)C1CCCCC1 | 28.1* | 10.6 | 1.8 | 2.5 | 7.5 | -1.6 | 19.9
NS(=O)(=O)c1cccc(NC(=O)CSc2nc3ccccc3c(=O)n2Cc2ccco2)c1 | 79.9* | 17.6 | 2.3 | -0.6 | -4.6 | -9.1 | 6.3
O=C1NCCCCC1NC1CC(=O)N(c2ccccc2)C1=O (configuration not stated) | 34.4* | 4.0 | 0.0 | -0.5 | 3.2 | -1.6 | 7.3
COc1cccc(-n2c(-c3ccc4[nH]c(C)c(C)c4c3)n[nH]c2=S)c1 | 25.8* | 14.2 | 2.8 | 2.7 | -3.0 | -1.4 | 6.6
CSc1nc(NS(=O)(=O)c2cc(Br)ccc2Br)cc(=O)[nH]1 | 3.9 | -0.5 | 0.8 | 1.5 | -5.8 | -1.7 | /
C=CCn1c(Cc2ccc(OC(C)C)c(Cl)c2)nnc1SCC(N)=O | -1.0 | -1.8 | -3.2 | -3.4 | -0.8 | 1.7 | /
Cc1ccc(Cn2c(SCCN3CCCCC3)nc3c2c(=O)[nH]c(=O)n3C)cc1 | 33.1* | -0.4 | 0.9 | -1.4 | -0.4 | -5.7 | 46.0*
Cc1ccc(S(=O)(=O)NNc2nc3ccccc3nc2C(F)(F)F)cc1 | 81.2* | 4.5 | 3.3 | 3.9 | 5.5 | 1.2 | 17.6
Cc1ccc(C2CC(=O)N3CN(Cc4ccco4)CSC3=C2C#N)cc1 (configuration not stated) | 39.2* | 21.5 | 2.1 | -2.7 | 10.5 | -2.7 | 4.0
CCOc1nc2ccccc2nc1NS(=O)(=O)c1ccccc1 | -0.5 | 6.4 | -6.8 | -0.1 | -1.4 | 9.6 | /
CN(C)C(=O)c1ccc(SC(=S)NCc2ccccc2)cc1 | 58.6* | 1.9 | -0.8 | / | 8.0 | / | 69.5*
CCOc1ccc(C(CC(=O)O)NC(=O)c2sc3ccccc3c2Cl)cc1 (configuration not stated) | -0.8 | 29.1 | 2.8 | 1.3 | -1.4 | -6.0 | /
Cc1ccc(NS(=O)(=O)c2ccc3c(c2)n(C)c(=O)n3C)cc1C | 25.2* | 0.7 | -0.6 | -0.9 | -13.1 | -3.9 | 8.0
CC(Sc1ccccc1)C(=O)N1CCN(S(=O)(=O)c2ccccc2)CC1 (configuration not stated) | -4.6 | -6.2 | 3.3 | -0.3 | -2.4 | -0.4 | /
CC(=O)Nc1ccc(SCC(=O)Nc2ccc3c(c2)OCCO3)cc1 | 57.6* | 0.8 | -1.5 | 0.0 | 2.3 | 3.9 | 53.6*
Cn1c(=O)[nH]c(=O)c2c1nc(SCCN1CCCCC1)n2CCCc1ccccc1 | 57.2* | -5.9 | -1.9 | -1.0 | -0.4 | -1.9 | 45.5*
CC1(C(=O)CSc2nc3ccccc3[nH]2)CCC(=O)O1 (configuration not stated) | 60.3* | 7.1 | -0.3 | 0.0 | -2.4 | -3.5 | 40.6*
C[C@H](CO)N1C[C@H](C)[C@@H](CN(C)S(=O)(=O)c2ccccc2)Oc2ccc(NC(=O)Nc3ccc4c(c3)OCO4)cc2C1=O | -0.3 | 7.9 | -1.3 | 3.8 | 4.6 | 7.7 | /
CCN(CC(=O)NC(C)C)C(=O)C(CCSC)NC(=O)c1ccccc1OC (configuration not stated) | -0.7 | -7.7 | -2.0 | -0.9 | 3.0 | -5.3 | /
COc1cccc(/C=N/n2c(-c3cccs3)n[nH]c2=S)c1 | 27.5* | 18.3 | 6.9 | -2.5 | -5.1 | -14.3 | 19.9
Cc1ccc2c(c1)[C@H]1[C@H](CO2)[C@H](c2ccccc2)[C@]2(C)C(=O)N(Cc3ccc(Cl)cc3)CC(=O)N12 | -3.3 | 5.0 | -0.7 | -11.3 | -14.6 | -43.0 | /
CCCCn1c(N)c(N(CCC(C)C)C(=O)CSc2nc3ccccc3n2C)c(=O)[nH]c1=O | 26.7* | 0.2 | -5.8 | -0.7 | 3.4 | -3.6 | 18.7
Nc1nccc(SCc2ccc(Cl)cc2Cl)n1 | -1.1 | 0.0 | 1.8 | 1.5 | -7.4 | -16.5 | /
SMILES | PRMT1 inh | rCAG binder | LEDGF integ inh | DAGLB inh | ABHD4 inh | HTRA1 inh | PRMT1 confirm
COc1ccccc1NC(=O)C(CC=C(Cl)Cl)C(C)=O (configuration not stated) | -0.2 | 3.4 | -0.9 | 2.8 | -1.2 | -3.8 | /
Cc1ccc(NCSc2ccc(Cl)cc2)cc1 | 1.1 | 3.3 | 1.7 | -2.8 | 4.7 | 4.7 | /
CC(C)(C)C(=O)NCC12C=CC(O1)C1C(=O)N(c3ccccc3)C(=O)C12 (configuration not stated) | 80.7* | 1.8 | -1.3 | -1.1 | 13.1 | 7.7 | 56.0*
CCN(C(=O)CSc1nnc(-c2cccc(Cl)c2)n1N)c1c(N)n(Cc2ccccc2)c(=O)[nH]c1=O | 31.5* | -0.1 | 2.9 | -1.3 | 5.1 | -8.4 | 37.7*
O=NN(CCc1ccncc1)c1ccc(OCc2ccccc2)cc1 | 0.2 | -8.1 | 0.3 | -5.9 | 0.2 | -11.2 | /
CC1CCN(C(=S)Nc2ccc(F)cc2)CC1 | -0.9 | -1.6 | -3.1 | 0.3 | 1.7 | -1.0 | /
COc1ccc(-c2onc3ccc(Cl)cc23)cc1 | 30.5* | 7.8 | -3.1 | -9.6 | 3.0 | -5.0 | 13.1
Oc1cc(O)c(CN2CCOCC2)cc1CN1CCOCC1 | 28.6* | 8.1 | 7.4 | -3.1 | -0.5 | -0.1 | 0.3
COc1ccc(C(=O)Nc2ccnn2C2CCN(C(C)CSC)CC2)cc1 (configuration not stated) | 1.0 | -4.0 | -1.2 | 0.5 | 0.3 | 2.6 | /
ClC(Cl)(c1nnnn1-c1ccccc1)c1nnnn1-c1ccccc1 | 90.4* | -1.2 | 0.1 | 1.3 | -4.1 | 3.9 | 91.1*
O=C(NC1=NCCS1)c1csc2ccccc12 | 27.1* | 7.3 | 5.6 | -1.7 | -3.2 | -0.8 | 8.6
Cc1ccc(-c2csc3n[nH]c(=S)n23)cc1 | 60.7* | 3.4 | -5.3 | -2.5 | -5.5 | -4.0 | 7.4
CCC(C)(C)c1ccc(OCCCC[n+]2cccc(C)c2C)c(C(C)(C)CC)c1 | -0.7 | 3.7 | 4.3 | -2.0 | 24.5 | 30.4 | /
CN(CC(=O)Nc1cccc(F)c1)CC(=O)Nc1cccc2ccccc12 | 0.8 | 2.0 | 6.2 | 2.2 | -12.3 | -12.3 | /
